For assay [1], the species on record is Mus musculus. Nature of the assay: Compound was evaluated for hallucinogenic activity in mice; Inactive. The class given is functional, organism-based. The procedure, abridged:
(§1)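 Male albino Swiss-Webster derived mice, 25–40 g, group housed at 22–24 °C, 12–12 h light-dark cycle. HCl salt given ip in saline (0.1 mL/10 g body weight). Mice observed in groups of three, continuously for 30 min; total hindleg scratches of the back of the ear counted, with the hindleg then returned to the floor. Saline control included.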

Assay [2] has as its system Mus musculus. Nature of the assay: Evaluated for ear-scratch response (hallucinogen like activity) in mice at a dose of 5.00 mg/Kg. The class given is functional. Summed up:
as §1

The test system of assay [3] is Mus musculus. Nature of the assay: Evaluated for ear-scratch response (hallucinogen like activity) in mice at a dose of 10.00 mg/Kg. It is filed as functional. Summed up: as §1
Assay [4] relates to Mus musculus. Nature of the assay: Evaluated for ear-scratch response (hallucinogen like activity) in mice at a dose of 20.00 mg/Kg. The class given is functional. Summed up:
as §1

The test system of assay [5] is Mus musculus. Nature of the assay: Evaluated for ear-scratch response (hallucinogen like activity) in mice at a dose of 2.5 mg/Kg. It is filed as functional. The procedure, abridged: as §1
Assay [6] deals with Mus musculus. Description: Evaluated for ear-scratch response (hallucinogen like activity) in mice at a dose of 10.0 mg/Kg. The class given is functional. Summed up: as §1
Assay [7] deals with Mus musculus. Description: Evaluated for ear-scratch response (hallucinogen like activity) in mice at a dose of 1.25 mg/Kg. It is filed as functional. Summed up: as §1
The test system of assay [8] is Mus musculus. Description: Evaluated for ear-scratch response (hallucinogen like activity) in mice at a dose of 20.0 mg/Kg. The class given is functional. The procedure, abridged: as §1
For assay [9], the system named is Mus musculus. Nature of the assay: Evaluated for ear-scratch response (hallucinogen like activity) in mice at a dose of 2.00 mg/Kg. The class given is functional. The procedure, abridged:
as §1

The subject of assay [10] is Mus musculus. Nature of the assay: Evaluated for ear-scratch response (hallucinogen like activity) in mice at a dose of 1.00 mg/Kg. It is filed as functional. Summed up: as §1
The subject of assay [11] is Mus musculus. Description: Evaluated for ear-scratch response (hallucinogen like activity) in mice at a dose of 4.00 mg/Kg. It is filed as functional. Summed up:
as §1

Active and inactive are the calls of the source. The calls are words filed in the database; no cut-off is given here.

In the case of `CC[C@@H](N)Cc1cc(OC)c(C)cc1OC`, in the assay listed under Mus musculus [1], the Halucinogenic activity entry was “inactive”.

On to `COc1cc(C2CC2N)c(OC)cc1C` (configuration not stated), for which the No. of scratches came to 39.5 in the assay with Mus musculus [2], 56.2 with Mus musculus [3] and 64.2 in the assay with Mus musculus [4].

Regarding `COc1cc([C@@H]2[C@@H](C)[C@H]2N)c(OC)cc1C` (stereo in doubt; 4a), the No. of scratches with Mus musculus [2] amounted to 17.3; with Mus musculus [5], 10.8; with Mus musculus [6], 12.8; in the assay on Mus musculus [7], 11.5; in the assay with Mus musculus [8], 2.5.

On to `COc1cc(C[C@@H](C)N)c(OC)cc1C`, for which the No. of scratches in the assay with Mus musculus [9] stood at 109.2; in the assay with Mus musculus [10], 52.4; in the assay with Mus musculus [11], 79.

(Values after ChEMBL document CHEMBL1122052, “Isomeric cyclopropyl ring-methylated homologues of trans-2-(2,5-dimethoxy-4-methylphenyl)cyclopropylamine, an hallucinogen analogue” (1982).)
